Source: ChEMBL document CHEMBL4049418, “6-OH-Phenanthroquinolizidine Alkaloid and Its Derivatives Exert Potent Anticancer Activity by Delaying S Phase Progression” (J Med Chem, 2017)

What was measured:
Bel-7402 = experiment: Antiproliferative activity against human Bel7402 cells assessed as reduction in viability after 72 hrs by SRB assay; format: functional, cell-based; details: Bel-7402, 72 h
Summary of the method: (§1)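 Cells seeded and dosed in triplicate for 72 h. Suspension lines (HL-60, K-562, K562/ADR, HL-60/MX2) were read by MTT: 5 mg/mL MTT stock added, 4 h at 37 °C, formazan dissolved in 10% SDS/5% isobutanol/10 mM HCl, A570. Adherent lines were read by SRB: fixed with cold 10% TCA, stained with 0.4% SRB in 1% acetic acid, A540. IC50 from four-parameter logistic fit; mean of ≥3 independent experiments.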

A549 = experiment: Antiproliferative activity against human A549 cells assessed as reduction in viability after 72 hrs by SRB assay; format: functional, cell-based; details: A549, 72 h; summary of the method: as §1
K562 = experiment: Antiproliferative activity against human K562 cells after 72 hrs by MTT assay; format: functional, cell-based; details: K562, 72 h; summary of the method: as §1
K562/Adr = experiment: Antiproliferative activity against human K562/ADR cells after 72 hrs by MTT assay; format: functional, cell-based; summary of the method: as §1
[1] = Resistance factor, ratio of IC50 for human K562/ADR cells to IC50 for human K562 cells; format: functional
Summary of the method: (§2)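 72 h treatment in triplicate; suspended lines (HL-60, K-562, K562/ADR, HL-60/MX2) read by MTT (4 h, SDS/isobutanol/HCl solubilization, 570 nm); adherent KB and KB/VCR (MEM, 10% FBS) by SRB after TCA fixation (540 nm); IC₅₀ by four-parameter logistic fit, mean of ≥3 independent experiments.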

KB = experiment: Antiproliferative activity against human KB cells after 72 hrs by SRB assay; format: functional, cell-based; summary of the method: as §1
[2] = Antiproliferative activity against human KB/VCR cells after 72 hrs by SRB assay; format: functional, cell-based; summary of the method: as §1
[3] = Resistance factor, ratio of IC50 for human KB/VCR cells to IC50 for human KB cells; format: functional; summary of the method: as §2
HL60/MX2 = experiment: Antiproliferative activity against human HL60/MX2 cells after 72 hrs by MTT assay; format: functional, cell-based; details: HL60/MX2, 72 h; summary of the method: as §1
HL-60 = experiment: Antiproliferative activity against human HL60 cells after 72 hrs by MTT assay; format: functional, cell-based; details: HL-60, 72 h; summary of the method: as §1
[4] = Resistance factor, ratio of IC50 for human HL60/MX2 cells to IC50 for human HL60 cells; format: functional; summary of the method: as §2
L02 = experiment: Antiproliferative activity against human LO2 cells assessed as reduction in viability after 72 hrs by SRB assay; format: cell-based; details: L02, 72 h; summary of the method: as §1
[5] = Selectivity ratio of IC50 for human MRC5 cells to IC50 for human A549 cells
Summary of the method: (§3)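 SRB assay: A549 (F-12, 10% FBS) and MRC-5/MRC-9 (EMEM, 10% FBS) treated in triplicate 72 h, fixed with ice-cold 10% TCA, stained with 0.4% SRB in 1% acetic acid, absorbance 540 nm; IC₅₀ by four-parameter logistic fit, mean of ≥3 independent experiments.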

[6] = Selectivity ratio of IC50 for human MRC9 cells to IC50 for human A549 cells; summary of the method: as §3
MRC5 = experiment: Antiproliferative activity against human MRC5 cells assessed as reduction in viability after 72 hrs by SRB assay; format: cell-based; details: MRC5, 72 h; summary of the method: as §1
[7] = Cytotoxicity against Sprague-Dawley rat primary neuronal cells assessed as reduction in cell viability at 300 nM after 24 hrs by MTT assay; format: cell-based; details: read-out: INH
[8] = Antiproliferative activity against human MRC9 cells assessed as reduction in viability after 72 hrs by SRB assay; format: cell-based; details: MRC9, 72 h; summary of the method: as §1
[9] = Cytotoxicity against Sprague-Dawley rat primary neuronal cells assessed as reduction in cell viability after 24 hrs by MTT assay; format: cell-based

Compound	IC50 (Bel-7402)	IC50 (A549)	further results
COc1cc2c3c(c4ccc(OC(=O)c5cccnc5)cc4c2cc1OC)CN1CCCCC1C3 (centres undefined)	0.238 µM	0.277 µM	–
C#CCOc1ccc2c3c(c4cc(OC)c(OC)cc4c2c1)CC1CCCCN1C3 (centres undefined)	0.033 µM	0.03 µM	–
CCOC(=O)COc1ccc2c3c(c4cc(OC)c(OC)cc4c2c1)CC1CCCCN1C3 (centres undefined)	0.411 µM	0.458 µM	–
COc1cc2c3c(c4ccc(OC(=O)c5cccs5)cc4c2cc1OC)CN1CCCCC1C3 (centres undefined)	0.079 µM	0.115 µM	–
COc1cccc2c1C(=O)c1c(O)c3c(c(O)c1C2=O)C[C@@](O)(C(=O)CO)C[C@@H]3O[C@H]1C[C@H](N)[C@H](O)[C@H](C)O1.Cl [DOXORUBICIN HYDROCHLORIDE]	–	–	IC50 (K562): 0.0777 µM; IC50 (K562/Adr): 3.31 µM; Ratio IC50 [1]: 42.6
COc1cc2c3c(c4ccc(OC(=O)C5CCCCC5)cc4c2cc1OC)CN1CCCCC1C3 (centres undefined)	0.115 µM	0.191 µM	–
COc1cc2c3c(c4ccc(OCc5ccccc5)cc4c2cc1OC)CN1CCCCC1C3O (racemic)	0.917 µM	1.53 µM	–
COc1cc2c3c(c4ccc(OC(=O)C(C)(C)C)cc4c2cc1OC)CN1CCCCC1C3 (centres undefined)	0.136 µM	0.103 µM	–
CC[C@]1(O)C[C@H]2CN(CCc3c([nH]c4ccccc34)[C@@](C(=O)OC)(c3cc4c(cc3OC)N(C=O)[C@H]3[C@@](O)(C(=O)OC)[C@H](OC(C)=O)[C@]5(CC)C=CCN6CC[C@]43[C@@H]65)C2)C1 [VINCRISTINE]	–	–	IC50 (KB): 0.0002 µM; IC50 [2]: 0.239 µM; Ratio IC50 [3]: 1193.5
Cl.Cl.O=C1c2c(O)ccc(O)c2C(=O)c2c(NCCNCCO)ccc(NCCNCCO)c21 [MITOXANTRONE HYDROCHLORIDE]	–	–	IC50 (HL60/MX2): 0.351 µM; IC50 (HL-60): 0.0072 µM; Ratio IC50 [4]: 48.7
COc1cc2c3c(c4ccc(OCCOC(=O)[C@H](C)N)cc4c2cc1OC)CN1CCCCC1C3 (some centres undefined)	0.047 µM	0.049 µM	–
COc1cc2c3c(c4ccc(OC(=O)c5ccco5)cc4c2cc1OC)CN1CCCCC1C3 (centres undefined)	0.059 µM	0.052 µM	–
COc1cc2c3c(c4ccc(O)cc4c2cc1OC)CN1CCCC[C@H]1C3	0.32 µM	0.182 µM	–

Continued, in another order:

IC50 (Bel-7402)	IC50 (A549)	Compound	further results
0.02 µM	0.029 µM	COc1cc2c3c(c4ccc(OC(=O)c5cccc6nnsc56)cc4c2cc1OC)CN1CCCCC1C3 (centres undefined)	–
0.0034 to 0.0035 µM	0.0012 to 0.0029 µM	COc1cc2c3c(c4ccc(O)cc4c2cc1OC)CN1CCCCC1C3 (racemic)	–
0.008 µM	0.012 µM	COc1cc2c3c(c4ccc(O)cc4c2cc1OC)CN1CCCCC1C3O (racemic)	–
0.023 µM	0.022 µM	COc1cc2c3c(c4ccc(OC(C)=O)cc4c2cc1OC)CN1CCCCC1C3 (centres undefined)	–
0.0022 to 0.006 µM	0.001 to 0.003 µM	COc1cc2c3c(c4ccc(OCC#N)cc4c2cc1OC)CN1CCCCC1C3 (racemic)	–
0.014 µM	0.016 µM	COc1cc2c3c(c4ccc(OCC(N)=O)cc4c2cc1OC)CN1CCCCC1C3 (centres undefined)	–
0.0024 µM	0.0008 µM	COc1cc2c3c(c4ccc(OCC#N)cc4c2cc1OC)CN1CCCC[C@@H]1C3	IC50 (L02): 0.0039 µM; Ratio IC50 [5]: 3 - 4; Ratio IC50 [6]: 3 - 4; IC50 (MRC5): 0.0032 µM; cytotoxicity at 24 h, 0.3 µM [7]: 50%; IC50 [8]: 0.0027 µM; inhibition (INH) [9]: Dose-dependent effect
0.0258 µM	0.0129 µM	COc1cc2c3c(c4ccc(OCC#N)cc4c2cc1OC)CN1CCCC[C@H]1C3	–
0.029 µM	0.03 µM	COc1cc2c3c(c4ccc(OC(=O)C5CC5)cc4c2cc1OC)CN1CCCCC1C3 (centres undefined)	–
